Reference: ChEMBL document CHEMBL1137562, “Synthesis and structure-activity relationships of 16-modified analogs of 2-methoxyestradiol” (Bioorg Med Chem, 2007)

Tested on: HUVEC
Experiment: Antiproliferative activity against human HUVECs after 48 hrs
Type: cell-based
Settings: not given
How it was run: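 HUVEC kept in EGM, plated at 5000 cells/well and left to attach overnight. Cells were exposed to increasing drug concentrations for 48 h at 37 °C. DNA synthesis was read by colorimetric BrdU ELISA. Each concentration was run in triplicate in at least two independent experiments, reported as mean ±SD.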

Row | SMILES | IC50
1 | COc1cc2c(cc1O)CC[C@@H]1[C@@H]2CC[C@]2(C)[C@@H](O)[C@H](CO)C[C@@H]12 | 2.92 µM
2 | COc1cc2c(cc1O)CC[C@@H]1[C@@H]2CC[C@]2(C)[C@@H](O)[C@@H](CO)C[C@@H]12 | 6.36 µM
3 | COc1cc2c(cc1O)CC[C@@H]1[C@@H]2CC[C@]2(C)[C@@H](O)[C@H](C)C[C@@H]12 | 0.35 µM
4 | COc1cc2c(cc1O)CC[C@@H]1[C@@H]2CC[C@]2(C)[C@@H](O)CC[C@@H]12 [2-METHOXYESTRADIOL] | 0.84 µM
5 | CCC[C@@H]1C[C@H]2[C@@H]3CCc4cc(O)c(OC)cc4[C@H]3CC[C@]2(C)[C@H]1O | 6.55 µM
6 | CCC[C@H]1C[C@H]2[C@@H]3CCc4cc(O)c(OC)cc4[C@H]3CC[C@]2(C)[C@H]1O | 17.1 µM
7 | CCCC[C@H]1C[C@H]2[C@@H]3CCc4cc(O)c(OC)cc4[C@H]3CC[C@]2(C)[C@H]1O | 8.17 µM
8 | COc1cc2c(cc1O)CC[C@@H]1[C@@H]2CC[C@]2(C)[C@@H](O)[C@H](CN(C)C)C[C@@H]12 | 36.8 µM
9 | COc1cc2c(cc1O)CC[C@@H]1[C@@H]2CC[C@]2(C)[C@@H](O)[C@@H](C)C[C@@H]12 | 2.26 µM
10 | COc1cc2c(cc1O)CC[C@@H]1[C@@H]2CC[C@]2(C)[C@@H](O)[C@H](CC(C)C)C[C@@H]12 | 7.15 µM
11 | CCCC[C@@H]1C[C@H]2[C@@H]3CCc4cc(O)c(OC)cc4[C@H]3CC[C@]2(C)[C@H]1O | 18.2 µM
12 | CC[C@@H]1C[C@H]2[C@@H]3CCc4cc(O)c(OC)cc4[C@H]3CC[C@]2(C)[C@H]1O | 1.35 µM

Tested on: MCF7
Experiment: Antiproliferative activity against human MCF7 cells after 8 to 10 days relative to 2-methoxyestradiol
Type: functional
Settings: not given
How it was run: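 Estrogen-dependent MCF-7 cells (passage 60–90) plated at 20–30,000 cells/well and left overnight. Cells were washed and starved 3 days in phenol red-free IMEM with 2% charcoal-dextran-stripped FBS, then treated with increasing concentrations in the same medium, refreshed every 2–3 days. Cells were Coulter-counted after 8 or 10 days. Triplicates in at least two independent experiments; stimulation index relative to 2-methoxyestradiol (1.00).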

Row | SMILES | Activity
13 | COc1cc2c(cc1O)CC[C@@H]1[C@@H]2CC[C@]2(C)[C@@H](O)[C@H](CO)C[C@@H]12 | 0.93
14 | COc1cc2c(cc1O)CC[C@@H]1[C@@H]2CC[C@]2(C)[C@@H](O)[C@@H](CO)C[C@@H]12 | 1.14
15 | COc1cc2c(cc1O)CC[C@@H]1[C@@H]2CC[C@]2(C)[C@@H](O)[C@H](C)C[C@@H]12 | 2.07
16 | CCC[C@@H]1C[C@H]2[C@@H]3CCc4cc(O)c(OC)cc4[C@H]3CC[C@]2(C)[C@H]1O | 0.83
17 | CCC[C@H]1C[C@H]2[C@@H]3CCc4cc(O)c(OC)cc4[C@H]3CC[C@]2(C)[C@H]1O | 0.93
18 | CCCC[C@H]1C[C@H]2[C@@H]3CCc4cc(O)c(OC)cc4[C@H]3CC[C@]2(C)[C@H]1O | 0.82
19 | COc1cc2c(cc1O)CC[C@@H]1[C@@H]2CC[C@]2(C)[C@@H](O)[C@H](CN(C)C)C[C@@H]12 | 1.43
20 | COc1cc2c(cc1O)CC[C@@H]1[C@@H]2CC[C@]2(C)[C@@H](O)[C@@H](C)C[C@@H]12 | 1.62
21 | COc1cc2c(cc1O)CC[C@@H]1[C@@H]2CC[C@]2(C)[C@@H](O)[C@H](CC(C)C)C[C@@H]12 | 0.41
22 | CCCC[C@@H]1C[C@H]2[C@@H]3CCc4cc(O)c(OC)cc4[C@H]3CC[C@]2(C)[C@H]1O | 0.73
23 | CC[C@@H]1C[C@H]2[C@@H]3CCc4cc(O)c(OC)cc4[C@H]3CC[C@]2(C)[C@H]1O | 1.09

Tested on: MDA-MB-231
Experiment: Antiproliferative activity against human MDA-MB-231 cells after 48 hrs
Type: functional, cell-based
Settings: MDA-MB-231, 48 h
How it was run: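 MDA-MB-231 cells kept in DMEM with 10% FBS, 2 mM L-glutamine and penicillin/streptomycin, plated at 2000 cells/well and left to attach overnight. Cells were exposed to increasing concentrations for 48 h. Proliferation was read as DNA synthesis by colorimetric BrdU ELISA. Triplicates in at least two independent experiments, reported as mean ±SD.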

Row | IC50 | SMILES
24 | 4.26 µM | COc1cc2c(cc1O)CC[C@@H]1[C@@H]2CC[C@]2(C)[C@@H](O)[C@H](CO)C[C@@H]12
25 | 6.09 µM | COc1cc2c(cc1O)CC[C@@H]1[C@@H]2CC[C@]2(C)[C@@H](O)[C@@H](CO)C[C@@H]12
26 | 0.74 µM | COc1cc2c(cc1O)CC[C@@H]1[C@@H]2CC[C@]2(C)[C@@H](O)[C@H](C)C[C@@H]12
27 | 35.1 µM | CCC[C@@H]1C[C@H]2[C@@H]3CCc4cc(O)c(OC)cc4[C@H]3CC[C@]2(C)[C@H]1O
28 | 45.1 µM | CCC[C@H]1C[C@H]2[C@@H]3CCc4cc(O)c(OC)cc4[C@H]3CC[C@]2(C)[C@H]1O
29 | 37.9 µM | CCCC[C@H]1C[C@H]2[C@@H]3CCc4cc(O)c(OC)cc4[C@H]3CC[C@]2(C)[C@H]1O
30 | 2.4 µM | COc1cc2c(cc1O)CC[C@@H]1[C@@H]2CC[C@]2(C)[C@@H](O)[C@@H](C)C[C@@H]12
31 | 38.3 µM | COc1cc2c(cc1O)CC[C@@H]1[C@@H]2CC[C@]2(C)[C@@H](O)[C@H](CC(C)C)C[C@@H]12
32 | 27.9 µM | CCCC[C@@H]1C[C@H]2[C@@H]3CCc4cc(O)c(OC)cc4[C@H]3CC[C@]2(C)[C@H]1O

Row | SMILES | IC50
33 | COc1cc2c(cc1O)CC[C@@H]1[C@@H]2CC[C@]2(C)[C@@H](O)CC[C@@H]12 [2-METHOXYESTRADIOL] | 1 µM
34 | COc1cc2c(cc1O)CC[C@@H]1[C@@H]2CC[C@]2(C)[C@@H](O)[C@H](CN(C)C)C[C@@H]12 | 22.7 µM
35 | CC[C@@H]1C[C@H]2[C@@H]3CCc4cc(O)c(OC)cc4[C@H]3CC[C@]2(C)[C@H]1O | 3.59 µM
